Many of the other results were omitted from the sample, so hits are more common in it than they were.
Jurkat NFkB inh: lowers PMA/ionomycin-induced NF-kB signal in Jurkat cells. actives 0.53% (n = 330,000). PMA/ionomycin-induced NF-kB luciferase reporter, luminescence. inhibition, % at 4 µM; in the data active means inhibition above about 50%
697 NFkB inh: lowers PMA/ionomycin-induced NF-kB signal in 697 B cells; inhibition, % at 4 µM; AID 435022; 697 B-cell NF-kB luciferase reporter, 16 h; actives 0.33% (n = 330,000); in the data active means inhibition above about 35%
UPR XBP1 act: adaptive UPR (XBP1) activation; activation, % at 20 µM; actives 0.33% (n = 330,000); CHO-XBP1 luciferase reporter, IRE1-XBP1 UPR activation, luminescence; percent of tunicamycin response, DMSO as zero; AID 463104;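 active means versus positive control, 20 µM dose yields 30% or more activation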;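 further: 100% = tunicamycin at 10 µg/mL and 0% = DMSO only wells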
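incubation = overnight seeding at 37 °C, 6 h compound treatment at 37 °C | assay system = CHO-XBP1 cells stably carrying IRE1-XBP1-driven luciferase reporter | input = 1000 cells per well | detection = luciferase luminescence | dosing = single point, 20 µM final compound, 1% DMSO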
CHOP inhibitor: inhibitors of CHOP induction in ER stress response; inhibition, % at 10 µM; CHO-K1 CHOP-promoter luciferase, tunicamycin-induced, 15-18 h; actives 3.8% (n = 220,000);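 active means compounds that reduced the stress-induced luciferase reporter signal by more than about 70% of percent inhibition, limit read from the data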;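 further: 0% = tunicamycin plus vehicle and 100% = wells without tunicamycin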
UPR CHOP act: activators of apoptotic arm of unfolded protein response (CHOP); CHO-CHOP luciferase reporter, UPR activation, luminescence; percent of tunicamycin response over DMSO baseline; activation, % at 10 µM; actives 0.34% (n = 330,000);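 active means at 10 µM dose, activation of 40% or more, normalized to positive control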;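 further: 100% = tunicamycin at 10 µg/mL and 0% = DMSO alone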
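Test system: CHO CHOP reporter cells. Input: 500 CHO-CHOP cells per well. Medium: F12 with 10% FBS. Technique: luciferase luminescence. Measure: percent activation relative to tunicamycin control. Dosing: 10 µM compound, 0.5% DMSO. Timing: 16-18 h cell attachment, then 6 h compound exposure, 37 °C.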
Jurkat NFkB conf: lowers PMA/ionomycin-induced NF-kB signal in Jurkat cells. AID 435020. actives 27% (n = 2,700). inhibition, % at 4 µM. shares compounds with Jurkat NFkB inh. Jurkat NF-kB luciferase, 16 h;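 active means inhibition reaching about 45% at 4 µM in either replicate, limit read from the data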;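 further: plate controls were PMA/ionomycin stimulated DMSO wells for no effect and unstimulated DMSO wells for full effect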
* marks the source's active call; other numbers are inactive results; nt = not tested or not shown.

SMILES	Jurkat NFkB inh	697 NFkB inh	UPR XBP1 act	CHOP inhibitor	UPR CHOP act	Jurkat NFkB conf
Cc1ccc2ncnc(Oc3ncccc3NC(=O)C(C)(C)C)c2c1	9	5	-2	-1	0	nt
CCN(CC)c1ccc(NC(=O)CSc2nc(C3CC3)nc3ccccc23)cc1C	59*	-16	0	nt	0	10
O=C(Nc1ccc(Br)cn1)c1cccc2c1-c1ccccc1C2=O	61*	6	3	-16	0	18
CCCn1c(N)c(N(CCOC)C(=O)c2cc3ccccc3cc2OC)c(=O)[nH]c1=O	-6	16	0	nt	1	nt
Cc1cccn2c(=O)c3cc(C(=O)NC4CCCC4)n(C)c3nc12	51*	-24	7	nt	3	13
O=C(OCc1ccccc1F)c1cc([N+](=O)[O-])ccc1N1CCOCC1	-20	-20	1	nt	1	nt
COc1cccc(N2CC(C(=O)Nc3nnc(SCCC4OCCO4)s3)CC2=O)c1 (configuration not stated)	4	7	-3	nt	2	nt
COc1cccc(/C=C/c2ccc3cccc(O)c3n2)c1OC	-46	-153	5	nt	26	nt
Cc1ccc(S(=O)(=O)N2CCN(C(=O)COC(=O)c3cccc(Cl)c3)CC2)c(C)c1	-5	-2	0	nt	1	nt
Cc1ccc2nc(C)c(CN3CCN(c4ccc([N+](=O)[O-])cc4Cl)CC3)n2c1	51*	-26	15	nt	10	46*
Cc1cccc(COCC(CC(C)C)N2CCN(C(=O)c3ccc(C(F)(F)F)cc3)CCC2=O)c1 (configuration not stated)	-7	-8	-1	43	1	nt
COc1nc(Nc2nc3ccccc3c(=O)[nH]2)nc2ccc(C)cc12	81*	30	7	88*	-5	-5
CC(=O)C1=C(C)Nc2ncnn2C1c1ccc(O)cc1 (configuration not stated)	-12	5	0	nt	0	nt
Cc1ccc(CSc2ncnc3ccccc23)cc1	-7	-9	2	2	2	nt
COc1ccc(C(=O)c2cc([N+](=O)[O-])ccc2N2CCCC2)cc1	47	-32	2	31	-1	nt
CCCc1cc(C(=O)Nc2nccs2)cs1	-166	-88	-1	4	0	-109
O=C(N/N=C/c1ccccc1)NC1CCCCC1	-39	-63	6	39	3	nt
O=Cc1c(NC2CCCCC2)c2ccccc2[nH]c1=O	-2	2	-4	nt	3	nt
COc1ccc(-c2nc3ccccc3s2)cc1NC(C)=O	-183	-117	4	36	6	-73
Cc1ccc(C(=O)Nc2ccc3c4c(cccc24)CC3)cc1[N+](=O)[O-]	85*	-22	0	0	0	13
Brc1ccc2c(c1)CN1CCCC1=N2	73*	26	-2	nt	2	24
COC(=O)[C@@]12CCCCN1[C@H](c1ccc(-c3ccccc3)c(OC)c1)[C@H]1C(=O)N(C)C(=O)[C@H]12	4	11	2	nt	-3	nt
COc1ccc(C)cc1Nc1nc(N)c2cc(OC)c(OC)cc2n1	12	20	7	nt	0	nt
CC(C)c1ccc(C(=O)N(c2ccccn2)C(C)c2ccco2)cc1 (configuration not stated)	-165	-46	5	12	5	-78
COc1ccc(NC(=O)COc2cc(C)cc(C)c2)cc1S(=O)(=O)N1CCCCC1	57*	-54	-5	nt	-1	23
SMILES	Jurkat NFkB inh	697 NFkB inh	UPR XBP1 act	CHOP inhibitor	UPR CHOP act	Jurkat NFkB conf
O=S(=O)(c1ccccc1)N(CC(O)Cn1c2ccccc2c2ccccc21)c1ccccc1 (configuration not stated)	-5	-1	0	33	0	nt
CCCC[C@H]1COCCS(=O)(=O)N1Cc1cccc([N+](=O)[O-])c1	-2	5	-1	nt	-3	nt
Nc1ncnc(Nc2cccc(C(F)(F)F)c2)n1	-3	26	0	12	0	nt
CCOc1ccccc1C(=O)Nc1ccc2nc(N3CCN(c4ncccn4)CC3)cc(C)c2c1	70*	-49	12	nt	12	44
CCCCc1nc2sc3c(=O)n(N)cnc3c2c2c1CCCC2	-12	-20	-4	21	-2	nt
Cc1cc(=O)n2[nH]c(N)c(N=Nc3ccccc3F)c2n1	5	19	-3	15	3	nt
Cc1ccc(C(=O)Nc2cccc(C(=O)O)c2)cc1	73*	17	-6	33	-10	60*
CCCC(=O)Nc1nc2ccc(S(=O)(=O)N3CCCCC3)cc2s1	52*	-49	1	nt	2	49
CC(=O)c1cccc(NC(=S)NC(=O)c2ccc(C)cc2)c1	-106	-34	3	-35	3	nt
O=[N+]([O-])c1ccc(C2=NN(CCO)C(=Nc3ccc(OC(F)(F)F)cc3)SC2)cc1	75*	0	1	38	0	11
Cc1cccc(C(=O)NCC(=O)N2CCCCCCC2)c1	-12	2	0	nt	2	nt
CC(C)Oc1ccccc1C1CC(=O)Nc2cc3c(cc21)OCCO3 (configuration not stated)	78*	-20	6	nt	-1	51*
O=C(Nc1ccccc1)c1ccccc1NC(=O)C1CCCCC1	2	-18	-3	68	0	nt
Cc1ccc2nc(Nc3ccc(F)cc3)c3nncn3c2c1	-11	-7	1	nt	3	nt
COc1ccccc1Nc1c2c(nc3ccccc13)CCC2	52*	-52	1	nt	0	25
O=C(c1cc(-c2ccc(O)cc2)on1)N1CCc2ccccc2C1	-9	-7	7	nt	3	nt
Cc1ccc(S(=O)(=O)Nc2cccc(-c3ccc4nncn4n3)c2)cc1	59*	-8	8	nt	1	48*
COc1ccc(-c2cc(C(=O)N3CCN(c4ccccc4)CC3)c3ccccc3n2)cc1	60*	-52	2	7	1	-11
Cc1ccc(C)c(S(=O)(=O)N2CCCC2CNC(=O)C(=O)NC2CCCC2)c1 (configuration not stated)	-5	13	-3	nt	-1	nt
CN(Cc1ccc(Cl)cc1Cl)C(=O)CCNC(=O)c1ccco1	8	-1	-3	nt	0	nt
O=C(Nc1ccc(Cl)cc1C(=O)NCc1cccnc1)c1ccc(Cl)cc1Cl	51*	-23	0	-6	0	11
O=C(Nc1ccn(Cc2ccccc2F)n1)c1ccc(COc2ccc(Br)cc2)cc1	53*	-30	0	44	5	52*
CCOC(=O)c1c(C)[nH]c(C(=O)Nc2ccc3c(c2)OCO3)c1C	-187	-154	1	9	6	-94

Screening results (PubChem)
